Data set [1] is described as follows: Selectivity index, ratio of IC50 for cytotoxicity against bovine MDBK cells to IC50 for Trypanocidal activity against Trypanosoma brucei rhodesiense.
For data set [2], the system named is Trypanosoma brucei gambiense. The data set is described as follows: Trypanocidal activity against Trypanosoma brucei gambiense assessed as reduction in intracellular ATP production incubated for 72 hrs by CellTiter-Glo luminescent cell viability assay. Format: functional, organism-based. The method, boiled down: (§1)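 Bloodstream trypanosomes in 96-well culture were exposed to compound in 5-fold serial dilutions from 25 µg/mL to 1.6 ng/mL for 72 h. Seeding and temperature: T. b. brucei, T. b. gambiense and T. b. rhodesiense at 5×10^3 cells/mL and 37 °C; T. evansi at 1×10^4 cells/mL and 37 °C; T. congolense at 2×10^5 cells/mL and 33 °C. Viability was read as intracellular ATP by CellTiter-Glo luminescence. Three replicates; IC50 calculated.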

The next data set deals with MDBK cells (Bos taurus). The data set is described as follows: Cytotoxicity against bovine MDBK cells assessed as reduction in cell viability incubated for 72 hrs by CCK8 assay.
Data set [3] can be described thus: Selectivity index, ratio of IC50 for cytotoxicity against bovine MDBK cells to IC50 for Trypanocidal activity against Trypanosoma congolense.
Data set [4] relates to Trypanosoma brucei rhodesiense. In words: Trypanocidal activity against Trypanosoma brucei rhodesiense assessed as reduction in intracellular ATP production incubated for 72 hrs by CellTiter-Glo luminescent cell viability assay. Format: functional, organism-based. The method, boiled down:
as §1
On the technique in general: Cellular ATP, detected with luciferase, serves as a proxy for viable cell number.

Data set [5] has as its system Trypanosoma brucei brucei. In words: Trypanocidal activity against Trypanosoma brucei brucei assessed as reduction in intracellular ATP production incubated for 72 hrs by CellTiter-Glo luminescent cell viability assay. Format: functional, organism-based. A digest of the protocol:
as §1

A further data set concerns Trypanosoma evansi. The data set is described as follows: Trypanocidal activity against Trypanosoma evansi assessed as reduction in intracellular ATP production incubated for 72 hrs by CellTiter-Glo luminescent cell viability assay. Format: functional, organism-based. A digest of the protocol:
as §1

Data set [6] is described as follows: Selectivity index, ratio of IC50 for cytotoxicity against bovine MDBK cells to IC50 for Trypanocidal activity against Trypanosoma evansi.
Data set [7] in a line: Selectivity index, ratio of IC50 for cytotoxicity against bovine MDBK cells to IC50 for Trypanocidal activity against Trypanosoma brucei brucei. Particulars: cattle.
Data set [8] can be described thus: Selectivity index, ratio of IC50 for cytotoxicity against bovine MDBK cells to IC50 for Trypanocidal activity against Trypanosoma brucei gambiense. The note with it: cattle.
The test system of the next data set is Trypanosoma congolense. In words: Trypanocidal activity against Trypanosoma congolense assessed as reduction in intracellular ATP production incubated for 72 hrs by CellTiter-Glo luminescent cell viability assay. It counts as functional, organism-based. A digest of the protocol:
as §1

Among the data in ChEMBL document CHEMBL4811303, “Synthesis and evaluation of trypanocidal activity of derivatives of naturally occurring 2,5-diphenyloxazoles” (Bioorg Med Chem, 2021) are selectivity ratio and IC50 values, retold here.

With `COc1ccc(-c2cnc(-c3cccc(OC)c3OC)o2)cc1`, the selectivity ratio in [1] turned out to be 0.3; in data set [3] it was 1.3; in [6], 0.35; in data set [7] it was 0.3; in data set [8], 0.31. Moreover, the half-inhibitory concentration (IC50) was 74.5 µM in data set [2]; 22.8 µM in the data set with MDBK cells (Bos taurus); 77 µM in data set [4]; 76.4 µM in data set [5]; 64.5 µM with Trypanosoma evansi; 17.3 µM in the data set on Trypanosoma congolense.
`Oc1ccccc1-c1nnc(-c2cccc(O)c2O)s1`: the selectivity ratio came out at 3.1 in data set [1]; 16 in data set [3]; 6.3 in [6]; 3.5 in data set [7]; 3 in data set [8]. Also, the IC50 in data set [2] was determined as 4.6 µM; in the data set with MDBK cells (Bos taurus), 13.6 µM; in [4] it was 4.4 µM; in data set [5], 3.9 µM; in the data set with Trypanosoma evansi, 2.1 µM; in the data set with Trypanosoma congolense, 0.85 µM.
On to `COc1cccc(-c2ncc(-c3ccccc3OC)o2)c1`, for which the selectivity ratio was less than 1.8 in data set [1]; 24 in data set [3]; less than 1.8 in data set [6]; less than 1.8 in data set [7]; less than 1.8 in data set [8]. Also, the IC50 was more than 88.9 µM in data set [2]; 161 µM in the data set with MDBK cells (Bos taurus); more than 88.9 µM in data set [4]; more than 88.9 µM in data set [5]; more than 88.9 µM with Trypanosoma evansi; 6.7 µM in the data set with Trypanosoma congolense.
As for `CC(=O)Oc1ccc(OC(C)=O)c(-c2cnc(-c3ccccc3)o2)c1`, the selectivity ratio is 0.15 in [1]; 2.4 in data set [3]; 0.51 in data set [6]; 0.58 in [7]; 0.23 in data set [8]. In addition, the IC50 in data set [2] came to 41.9 µM; in the data set with MDBK cells (Bos taurus) it was 9.6 µM; in data set [4] it was 64.4 µM; in data set [5], 16.6 µM; in the data set on Trypanosoma evansi, 18.9 µM; with Trypanosoma congolense, 3.9 µM.
As for `COc1ccccc1-c1nnc(-c2cccc(OC)c2OC)s1`, the selectivity ratio in data set [1] is more than 11; in [3], more than 80; in [6], more than 11; in data set [7] it was more than 10; in data set [8], more than 14. Further, the IC50 in data set [2] is 22.1 µM; with MDBK cells (Bos taurus) it was more than 305 µM; in [4], 27.2 µM; in [5], 29.8 µM; in the data set with Trypanosoma evansi, 28.1 µM; with Trypanosoma congolense it was 3.8 µM.
For the compound `COc1cccc(-c2cnc(-c3cccc(OC)c3OC)o2)c1OC`, the selectivity ratio in [1] was 1.3; in [3] it was 3.4; in data set [6], 1.4; in [7], 1.3; in data set [8], 1.3. For the same compound, the IC50 in data set [2] was determined as 69.2 µM; with MDBK cells (Bos taurus) it was 90.8 µM; in [4], 70.2 µM; in data set [5] it was 70 µM; in the data set on Trypanosoma evansi, 65.5 µM; with Trypanosoma congolense, 26.4 µM.
With `CCCOc1ccccc1-c1cnc(-c2cccc(OC)c2OC)o1`, the selectivity ratio is more than 11 in data set [1]; more than 39 in [3]; more than 10 in data set [6]; more than 15 in [7]; more than 10 in [8]. For the same compound, the IC50 was 28.2 µM in [2]; more than 295 µM in the data set with MDBK cells (Bos taurus); 27.1 µM in data set [4]; 20.3 µM in data set [5]; 28.4 µM with Trypanosoma evansi; 7.6 µM in the data set on Trypanosoma congolense.
Regarding `Oc1ccc(O)c(-c2cnc(-c3ccccc3)o2)c1`, the selectivity ratio is 0.42 in [1]; 1.6 in data set [3]; 0.61 in data set [6]; 0.36 in data set [7]; 0.42 in [8]. For the same compound, the IC50 in data set [2] is 17.8 µM; with MDBK cells (Bos taurus) it was 7.5 µM; in data set [4] it was 18.1 µM; in data set [5] it was 20.6 µM; in the data set with Trypanosoma evansi, 12.2 µM; in the data set on Trypanosoma congolense it was 4.7 µM.
Take `Oc1ccccc1-c1cnc(-c2cccc(O)c2O)o1`: the selectivity ratio amounted to 2.5 in data set [1]; 6.3 in data set [3]; 1.5 in [6]; 0.77 in data set [7]; 0.52 in data set [8]. For the same compound, the IC50 in data set [2] worked out at 13.5 µM; in the data set with MDBK cells (Bos taurus), 7 µM; in data set [4], 2.8 µM; in data set [5], 9.1 µM; in the data set with Trypanosoma evansi, 4.7 µM; in the data set with Trypanosoma congolense, 1.1 µM.
On to `COc1cccc(-c2cnc(-c3cccc(OC)c3OC)o2)c1`, for which the selectivity ratio in data set [1] came out at 1.3; in data set [3], 9.3; in [6], 1.4; in data set [7] it was 1.3; in data set [8], 1.3. Besides, the IC50 was 73.9 µM in data set [2]; 96.3 µM with MDBK cells (Bos taurus); 76.1 µM in [4]; 76 µM in data set [5]; 68.2 µM with Trypanosoma evansi; 10.3 µM in the data set on Trypanosoma congolense.
With `COc1cccc(-c2ncc(-c3ccccc3OCc3ccccc3)o2)c1OC`, the selectivity ratio in data set [1] is 6.2; in data set [3], 13; in [6], 5.8; in [7], 6.3; in [8] it was 6. In addition, the IC50 in [2] was determined as 16.2 µM; with MDBK cells (Bos taurus), 97.6 µM; in data set [4] it was 15.8 µM; in data set [5], 15.5 µM; with Trypanosoma evansi, 16.7 µM; with Trypanosoma congolense, 7.7 µM.
As for `COc1cccc(-c2cnc(-c3ccc(OC)c(OC)c3OC)o2)c1OC`, the selectivity ratio in data set [1] is more than 4.2; in data set [3], more than 5.3; in data set [6] it was more than 14; in data set [7], more than 4.2; in data set [8] it was more than 4.3. Also, the IC50 in data set [2] was 63.1 µM; in the data set with MDBK cells (Bos taurus) it was more than 269 µM; in [4] it was 64.5 µM; in data set [5], 64.1 µM; in the data set on Trypanosoma evansi, 19.9 µM; in the data set with Trypanosoma congolense it was 51.3 µM.
As to `Oc1ccc(O)c(-c2ncc(-c3ccccc3O)o2)c1`, the selectivity ratio in data set [1] was 0.92; in data set [3], 8.2; in data set [6], 3.5; in data set [7], 3; in data set [8], 0.96. The IC50 in data set [2] came to 80.9 µM; in the data set on MDBK cells (Bos taurus), 77.4 µM; in [4] it was 84.2 µM; in data set [5] it was 25.9 µM; in the data set with Trypanosoma evansi, 22.2 µM; with Trypanosoma congolense it was 9.5 µM.
In the case of `COc1cccc(-c2ncc(-c3ccccc3C)o2)c1OC`, the selectivity ratio in data set [1] turned out to be 1.4; in [3], 19; in data set [6] it was 1.6; in data set [7], 1.5; in data set [8] it was 1.4. Moreover, the IC50 in data set [2] turned out to be 40 µM; with MDBK cells (Bos taurus) it was 56.9 µM; in data set [4], 40 µM; in [5], 39.1 µM; with Trypanosoma evansi, 36 µM; in the data set with Trypanosoma congolense it was 3 µM.

The term IC50 denotes the point on the concentration scale where inhibition reaches its midpoint.
